In ChEMBL document CHEMBL4402598, “Design and Synthesis of Bitopic 2-Phenylcyclopropylmethylamine (PCPMA) Derivatives as Selective Dopamine D3 Receptor Ligands” (J Med Chem, 2020):
Blank lines part the entries; values can stand above or below the compound they belong to.

Columns and labels:
D(1A) dopamine receptor = D(1A) dopamine receptor (Homo sapiens, UniProt P21728); assay: Displacement of [3H]-SCH23390 from recombinant human D1 receptor transiently expressed in HEKT cell membranes measured after 90 mins by microbeta scintillation counting method
D(4) dopamine receptor = biological target: T1, D(4) dopamine receptor (Homo sapiens, UniProt P21917); assay: Displacement of [3H]-N-methylspiperone from recombinant human D4 receptor stably expressed in HEK cell membranes measured after 90 mins by microbeta scintillation counting method
T1 sequence (P21917 whole entry): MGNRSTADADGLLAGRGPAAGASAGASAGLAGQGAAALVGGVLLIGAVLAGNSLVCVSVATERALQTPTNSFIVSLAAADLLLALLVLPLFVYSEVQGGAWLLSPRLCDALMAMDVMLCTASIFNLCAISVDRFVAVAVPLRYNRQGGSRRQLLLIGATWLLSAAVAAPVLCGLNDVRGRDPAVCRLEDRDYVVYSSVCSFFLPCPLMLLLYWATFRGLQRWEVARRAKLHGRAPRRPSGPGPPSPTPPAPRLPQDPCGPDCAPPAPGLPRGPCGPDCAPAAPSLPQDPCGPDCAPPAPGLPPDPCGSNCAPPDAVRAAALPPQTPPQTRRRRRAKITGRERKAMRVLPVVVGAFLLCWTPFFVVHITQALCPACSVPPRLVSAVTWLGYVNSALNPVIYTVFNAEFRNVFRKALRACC

D(1B) dopamine receptor = D(1B) dopamine receptor (Homo sapiens, UniProt P21918); assay: Displacement of [3H]-SCH23390 from recombinant human D5 receptor transiently expressed in HEKT cell membranes measured after 90 mins by microbeta scintillation counting method
[1] = biological target: T2, 5-hydroxytryptamine receptor 2C (Homo sapiens, UniProt P28335); assay: Displacement of [3H]-Mesulergine from recombinant human 5HT2C receptor expressed in HEKT cell membranes measured after 90 mins by microbeta scintillation counting method
T2 sequence (P28335 whole entry): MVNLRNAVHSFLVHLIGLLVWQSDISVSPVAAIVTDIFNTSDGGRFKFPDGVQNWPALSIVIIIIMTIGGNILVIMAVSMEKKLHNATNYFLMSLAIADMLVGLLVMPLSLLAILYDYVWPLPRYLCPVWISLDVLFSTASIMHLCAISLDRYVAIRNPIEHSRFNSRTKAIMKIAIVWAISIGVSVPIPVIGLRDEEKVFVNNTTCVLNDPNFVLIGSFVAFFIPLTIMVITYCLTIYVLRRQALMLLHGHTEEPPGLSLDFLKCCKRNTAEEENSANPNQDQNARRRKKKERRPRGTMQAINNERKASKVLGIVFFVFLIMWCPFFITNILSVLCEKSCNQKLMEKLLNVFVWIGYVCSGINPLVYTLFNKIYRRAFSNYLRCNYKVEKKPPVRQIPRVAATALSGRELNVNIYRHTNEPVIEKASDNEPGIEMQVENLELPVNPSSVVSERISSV

[2] = biological target: T2, 5-hydroxytryptamine receptor 2C; assay: Agonist activity at human 5HT2C receptor stably expressed in HEK293 cells co-expressing Gq assessed as induction of calcium mobilization measured at 1 sec interval for 60 secs by Fluo-4 calcium dye based FLIPR assay; type: functional, cell-based
Outline: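 HEK293 cells stably expressing 5-HT2C, plated overnight in DMEM with 1% dialyzed FBS (15,000 cells/well), loaded with Fluo-4 Direct in HBSS/20 mM HEPES pH 7.4/2.5 mM probenecid for 50 min at 37 °C, then 10 min at room temperature. FLIPR read 1/s for 2 min; 10 s baseline subtracted from peak within 60 s; fold of basal. Mean of ≥3 experiments.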

[3] = biological target: 5-hydroxytryptamine receptor 2A (Homo sapiens, UniProt P28223); assay: Agonist activity at 5HT2A receptor (unknown origin) expressed in HEK293 cells co-expressing Gq assessed as induction of calcium mobilization measured at 1 sec interval for 60 secs by Fluo-4 calcium dye based FLIPR assay; type: cell-based; conditions: hek293, 1 min
[4] = biological target: 5-hydroxytryptamine receptor 2B (Homo sapiens, UniProt P41595); assay: Agonist activity at 5HT2B receptor (unknown origin) expressed in HEK293 cells co-expressing Gq assessed as induction of calcium mobilization measured at 1 sec interval for 60 secs by Fluo-4 calcium dye based FLIPR assay; type: cell-based; conditions: hek293, 1 min
D(2) dopamine receptor = D(2) dopamine receptor (Homo sapiens, UniProt P14416); assay: Displacement of [3H]-N-methylspiperone from recombinant human D2 receptor stably expressed in fibroblast cell membranes measured after 90 mins by microbeta scintillation counting method
[5] = Cmax in ICR mouse at 10 mg/kg, po by LC-MS/MS analysis; type: ADME, organism-based; set-up: dose 10 mg/kg, route oral; conditions: in vivo
Outline: (§1)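 Male ICR mice (6-8 weeks, ~25 g) dosed with compound dissolved in saline, 5 mg/kg iv or 10 mg/kg po, nine animals per group. Samples stored at -80 °C; drug quantified by LC-MS/MS.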

[6] = biological target: T2, 5-hydroxytryptamine receptor 2C; assay: Antagonist activity at human 5HT2C receptor stably expressed in HEK293 cells co-expressing Gq assessed as inhibition of 5-HT-induced calcium mobilization preincubated for 15 mins followed by 5-HT addition and measured at 1 sec interval for 60 secs by Fluo-4 calcium dye based FLIPR assay; type: functional, cell-based
Outline: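 5-HT2C stably transfected HEK293 cells, loaded with Fluo-4 Direct (HBSS, 20 mM HEPES pH 7.4, 2.5 mM probenecid; 50 min 37 °C, 10 min room temperature). Test compound added, then 5-HT (final 1 nM) 15 min later.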

[7] = Half life in ICR mouse at 5 mg/kg, iv by LC-MS/MS analysis; type: ADME, organism-based; conditions: in vivo; outline: as §1
[8] = AUC (0 to t) in ICR mouse at 5 mg/kg, iv by LC-MS/MS analysis; type: ADME, organism-based; conditions: in vivo; outline: as §1
[9] = Clearance in ICR mouse at 5 mg/kg, iv by LC-MS/MS analysis; type: ADME, organism-based; conditions: in vivo; outline: as §1
[10] = MRT in ICR mouse at 5 mg/kg, iv by LC-MS/MS analysis; type: ADME, organism-based; conditions: in vivo; outline: as §1
[11] = Volume of distribution at steady state in ICR mouse at 5 mg/kg, iv by LC-MS/MS analysis; type: ADME, organism-based; conditions: in vivo, read-out: Vdss; outline: as §1
[12] = Drug level in ICR mouse brain at 5 mg/kg, iv measured after 0.5 hrs by LC-MS/MS analysis; type: ADME, organism-based
Outline: (§2)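 Male ICR mice (6-8 weeks, ~25 g) received compound in saline, 5 mg/kg iv or 10 mg/kg po. Brains collected at 0.5 and 2.0 h, saline-washed, weighed, homogenized in cold 50% methanol (1 g:3 mL). Plasma prepared from orbital blood. Samples held at -80 °C; LC-MS/MS quantitation. Brain/plasma ratio calculated from the two concentrations.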

[13] = Drug level in ICR mouse plasma at 5 mg/kg, iv measured after 0.5 hrs by LC-MS/MS analysis; type: ADME, organism-based; outline: as §2
[14] = Ratio of drug level in ICR mouse brain to plasma at 5 mg/kg, iv measured after 0.5 hrs by LC-MS/MS analysis; type: ADME, organism-based; conditions: read-out: BPR; outline: as §2
[15] = Drug level in ICR mouse brain at 5 mg/kg, iv measured after 2 hrs by LC-MS/MS analysis; type: ADME, organism-based; outline: as §2
[16] = Drug level in ICR mouse plasma at 5 mg/kg, iv measured after 2 hrs by LC-MS/MS analysis; type: ADME, organism-based; outline: as §2
[17] = Ratio of drug level in ICR mouse brain to plasma at 5 mg/kg, iv measured after 2 hrs by LC-MS/MS analysis; type: ADME, organism-based; conditions: read-out: BPR; outline: as §2
[18] = Tmax in ICR mouse at 10 mg/kg, po by LC-MS/MS analysis; type: ADME, organism-based; conditions: in vivo; outline: as §1
[19] = Half life in ICR mouse at 10 mg/kg, po by LC-MS/MS analysis; type: ADME, organism-based; conditions: in vivo; outline: as §1
[20] = AUC (0 to t) in ICR mouse at 10 mg/kg, po by LC-MS/MS analysis; type: ADME, organism-based; conditions: in vivo; outline: as §1
[21] = MRT in ICR mouse at 10 mg/kg, po by LC-MS/MS analysis; type: ADME, organism-based; conditions: in vivo; outline: as §1
[22] = Oral bioavailability in ICR mouse at 10 mg/kg by LC-MS/MS analysis; type: ADME, organism-based; conditions: in vivo; outline: as §1
[23] = Drug level in ICR mouse brain at 10 mg/kg, po measured after 0.5 hrs by LC-MS/MS analysis; type: ADME, organism-based; outline: as §2
[24] = Drug level in ICR mouse plasma at 10 mg/kg, po measured after 0.5 hrs by LC-MS/MS analysis; type: ADME, organism-based; outline: as §2
[25] = Ratio of drug level in ICR mouse brain to plasma at 10 mg/kg, po measured after 0.5 hrs by LC-MS/MS analysis; type: ADME, organism-based; conditions: read-out: BPR; outline: as §2
[26] = Drug level in ICR mouse brain at 10 mg/kg, po measured after 2 hrs by LC-MS/MS analysis; type: ADME, organism-based; outline: as §2
[27] = Drug level in ICR mouse plasma at 10 mg/kg, po measured after 2 hrs by LC-MS/MS analysis; type: ADME, organism-based; outline: as §2
[28] = Ratio of drug level in ICR mouse brain to plasma at 10 mg/kg, po measured after 2 hrs by LC-MS/MS analysis; type: ADME, organism-based; conditions: read-out: BPR; outline: as §2

D(1B) dopamine receptor, sequence (P21918 whole entry): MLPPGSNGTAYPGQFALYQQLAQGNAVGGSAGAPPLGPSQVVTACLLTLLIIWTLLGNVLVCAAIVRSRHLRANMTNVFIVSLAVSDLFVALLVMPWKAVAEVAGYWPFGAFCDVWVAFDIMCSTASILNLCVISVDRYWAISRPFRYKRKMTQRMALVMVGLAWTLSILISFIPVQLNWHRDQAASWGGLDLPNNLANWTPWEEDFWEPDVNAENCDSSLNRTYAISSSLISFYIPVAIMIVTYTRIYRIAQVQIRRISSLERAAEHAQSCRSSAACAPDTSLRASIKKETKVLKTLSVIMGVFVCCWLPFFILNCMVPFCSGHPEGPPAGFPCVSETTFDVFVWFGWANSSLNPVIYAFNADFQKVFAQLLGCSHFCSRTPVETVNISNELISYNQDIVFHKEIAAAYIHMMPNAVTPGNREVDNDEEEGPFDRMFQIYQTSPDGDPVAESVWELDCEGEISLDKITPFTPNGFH
D(1A) dopamine receptor, sequence (P21728 whole entry): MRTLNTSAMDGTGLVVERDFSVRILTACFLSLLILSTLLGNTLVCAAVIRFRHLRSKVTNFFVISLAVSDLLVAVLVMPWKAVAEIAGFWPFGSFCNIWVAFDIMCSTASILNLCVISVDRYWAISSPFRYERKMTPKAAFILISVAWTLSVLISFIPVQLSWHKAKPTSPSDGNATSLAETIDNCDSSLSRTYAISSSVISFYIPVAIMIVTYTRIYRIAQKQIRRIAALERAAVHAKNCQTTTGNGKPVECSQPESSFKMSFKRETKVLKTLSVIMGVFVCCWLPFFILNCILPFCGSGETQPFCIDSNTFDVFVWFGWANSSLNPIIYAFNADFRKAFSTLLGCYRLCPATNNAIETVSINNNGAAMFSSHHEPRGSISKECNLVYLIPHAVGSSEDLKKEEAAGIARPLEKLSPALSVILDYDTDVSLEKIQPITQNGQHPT
5-hydroxytryptamine receptor 2B, sequence (P41595 whole entry): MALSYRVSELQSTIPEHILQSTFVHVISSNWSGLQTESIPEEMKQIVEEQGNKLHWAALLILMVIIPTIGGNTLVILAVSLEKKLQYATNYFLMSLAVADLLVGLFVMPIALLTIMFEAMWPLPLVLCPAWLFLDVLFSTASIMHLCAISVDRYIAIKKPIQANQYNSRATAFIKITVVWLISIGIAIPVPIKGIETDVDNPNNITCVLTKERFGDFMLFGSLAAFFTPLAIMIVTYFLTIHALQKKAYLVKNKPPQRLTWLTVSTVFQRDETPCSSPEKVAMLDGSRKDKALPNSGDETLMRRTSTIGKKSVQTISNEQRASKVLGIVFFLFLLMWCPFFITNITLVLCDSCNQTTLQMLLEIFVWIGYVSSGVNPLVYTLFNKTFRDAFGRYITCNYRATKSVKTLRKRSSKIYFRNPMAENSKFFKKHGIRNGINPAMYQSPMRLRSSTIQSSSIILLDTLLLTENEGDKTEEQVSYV
5-hydroxytryptamine receptor 2A, sequence (P28223 whole entry): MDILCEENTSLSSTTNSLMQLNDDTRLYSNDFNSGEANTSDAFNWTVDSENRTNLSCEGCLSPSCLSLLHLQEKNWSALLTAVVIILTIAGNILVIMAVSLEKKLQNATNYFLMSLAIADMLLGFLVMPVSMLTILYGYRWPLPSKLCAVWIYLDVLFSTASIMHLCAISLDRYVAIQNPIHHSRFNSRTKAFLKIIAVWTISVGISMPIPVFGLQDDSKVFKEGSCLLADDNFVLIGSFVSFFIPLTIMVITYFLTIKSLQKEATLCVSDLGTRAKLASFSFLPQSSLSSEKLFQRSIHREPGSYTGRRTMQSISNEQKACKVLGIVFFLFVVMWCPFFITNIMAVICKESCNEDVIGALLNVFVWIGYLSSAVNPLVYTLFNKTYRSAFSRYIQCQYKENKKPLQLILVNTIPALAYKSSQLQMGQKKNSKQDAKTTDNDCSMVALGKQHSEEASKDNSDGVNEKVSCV
D(2) dopamine receptor, sequence (P14416 whole entry): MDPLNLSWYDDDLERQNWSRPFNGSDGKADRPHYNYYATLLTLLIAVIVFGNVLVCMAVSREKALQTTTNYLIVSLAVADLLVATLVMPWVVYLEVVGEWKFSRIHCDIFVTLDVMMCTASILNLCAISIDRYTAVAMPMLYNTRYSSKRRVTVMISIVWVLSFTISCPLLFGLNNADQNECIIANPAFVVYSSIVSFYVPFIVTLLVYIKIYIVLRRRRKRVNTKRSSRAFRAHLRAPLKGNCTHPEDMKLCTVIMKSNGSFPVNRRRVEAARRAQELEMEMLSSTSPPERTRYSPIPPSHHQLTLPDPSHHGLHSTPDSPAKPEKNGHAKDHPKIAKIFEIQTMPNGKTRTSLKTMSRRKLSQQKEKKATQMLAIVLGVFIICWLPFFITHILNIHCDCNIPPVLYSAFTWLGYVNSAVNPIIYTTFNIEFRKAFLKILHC

- Ki (D(1A) dopamine receptor): 2340 nM
- Ki (D(4) dopamine receptor): 912 nM
- Ki (D(1B) dopamine receptor): > 5000 nM
- Ki [1]: 44.7 nM
- EC50 [2]: 738 nM
- Activity [3]: Active
- Activity [4]: Not Active
SMILES: CCCN(CCCCNC(=O)c1ccc(-c2ccccn2)cc1)C[C@H]1C[C@@H]1c1cccc(Cl)c1Cl.Cl

- Ki (D(1A) dopamine receptor): 1050 nM
- Ki (D(2) dopamine receptor): 1150 nM
- Ki (D(4) dopamine receptor): 776 nM
- Ki (D(1B) dopamine receptor): > 5000 nM
- Ki [1]: 138 nM
- EC50 [2]: 3540 nM
- Activity [3]: Active
- Activity [4]: Not Active
SMILES: CCCN(CCCCNC(=O)c1ccc2ccccc2c1)C[C@H]1C[C@@H]1c1cccc(Cl)c1Cl.Cl

- Cmax [5]: 43.2 ng/mL
- Ki (D(1A) dopamine receptor): 4900 nM
- Ki (D(2) dopamine receptor): 1350 nM
- Ki (D(4) dopamine receptor): 575 nM
- Ki (D(1B) dopamine receptor): > 5000 nM
- Ki [1]: 1120 nM
- IC50 [6]: 14500 nM
- Activity [3]: Active
- Activity [4]: Not Active
- half-life [7]: 26.2 min
- AUC(0-t) [8]: 660 ng·h/mL
- clearance [9]: 126 mL/min/kg
- MRT [10]: 24.9 min
- Vd [11]: 3.13 L/kg
- concentration at 0.5 h [12]: 530 ng/mL
- concentration at 0.5 h [13]: 446 ng/mL
- Kp at 0.5 h [14]: 1.19
- concentration at 2 h [15]: 19.4 ng/mL
- concentration at 2 h [16]: 12.7 ng/mL
- Kp at 2 h [17]: 1.53
- Tmax [18]: 15 min
- half-life [19]: 158 min
- AUC(0-t) [20]: 49.5 ng·h/mL
- MRT [21]: 223 min
- bioavailability [22]: 3.8%
- concentration at 0.5 h [23]: 8.21 ng/mL
- concentration at 0.5 h [24]: 16.8 ng/mL
- Kp at 0.5 h [25]: 0.49
- concentration at 2 h [26]: 6.57 ng/mL
- concentration at 2 h [27]: 8.4 ng/mL
- Kp at 2 h [28]: 0.79
SMILES: CCCN(CCCCNC(=O)c1ccc(-c2ccccn2)cc1)C[C@@H]1C[C@H]1c1cc(F)ccc1OC.Cl
